# Laboratory results reported in ChEMBL document CHEMBL1125042, “Hypolipidemic activity of rifamycin derivatives” (J Med Chem, 1990).
# Assays:
# Rattus norvegicus [1] = species on record: Rattus norvegicus; assay: Hypolipidemic activity was determined in male rats, and low-density lipoprotein level was determined; type: functional
# In short: (§1)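 Male Wistar rats (200–230 g), eight per group, were dosed orally in PEG 400 at 8 a.m. for 4 days, plus a second dose at 4 p.m. on day 4. Rats were fasted 16 h and killed 16 h after the last dose. Sera from pairs of rats were pooled. LDL (up to 1.040 g/cm³) was separated by ultracentrifugation and the HDL infranatant taken. Cholesterol was measured enzymatically. Results are % versus vehicle control, mean ± SEM of four pools, Student's t test.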
# Rattus norvegicus [2] = species on record: Rattus norvegicus; assay: Hypolipidemic activity was determined in male rats, and high-density lipoprotein level was determined; type: functional; in short: as §1
# Rattus norvegicus [3] = species on record: Rattus norvegicus; assay: Compound was tested for hypolipidemic activity in male rats, cholesterol was determined in serum.; type: functional; in short: as §1
# Staphylococcus aureus = assay: Antibacterial activity against Staphylococcus aureus 10B; type: functional
# In short: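 Agar dilution on DST agar with 2-fold drug dilutions. Inoculum of 10⁴ viable S. aureus 10B was taken from liquid-nitrogen stock, thawed 30 min and not subcultured. It was applied by multipoint replicator and incubated overnight at 37 °C. MIC is the lowest concentration inhibiting growth relative to control cultures.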
# Rattus norvegicus [4] = assay: Hypolipidemic activity was determined in male rats, cholesterol was determined in low-density lipoproteins at 100 mg/kg; type: functional, organism-based; parameters: dose 100 mg/kg
# In short: (§2)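 Groups of eight male Wistar rats (200–230 g) dosed orally in PEG 400, either daily for 7 days (killed 24 h after the last dose) or for 4 days with a second dose on day 4 (killed 16 h later). Fasted 16 h. Paired sera pooled, lipoproteins separated by ultracentrifugation (1.006 and 1.040 g/cm³), HDL taken as the infranatant. Cholesterol measured enzymatically; % vs vehicle, mean ± SEM of four pools.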
# Rattus norvegicus [5] = assay: Hypolipidemic activity was determined in male rats, cholesterol was determined in high-density lipoproteins at 100 mg/kg; type: functional, organism-based; parameters: dose 100 mg/kg; in short: as §2
# Rattus norvegicus [6] = assay: Hypolipidemic activity was determined in male rats, and serum cholesterol level was determined at 100 mg/kg
# Rattus norvegicus [7] = assay: Compound was tested for hypolipidemic activity in male rats, cholesterol level was determined in serum at 30 mg/kg; type: functional, organism-based; parameters: dose 30 mg/kg; in short: as §1
# Rattus norvegicus [8] = assay: Hypolipidemic activity was determined in male rats, and low-density lipoprotein level was determined at 30 mg/kg
# Rattus norvegicus [9] = assay: Hypolipidemic activity was determined in male rats, cholesterol was determined in high-density lipoproteins at 30 mg/kg; type: functional, organism-based; parameters: dose 30 mg/kg; in short: as §2
# Rattus norvegicus [10] = species on record: Rattus norvegicus; details: 30 mg/kg
# Rattus norvegicus [11] = assay: Hypolipidemic activity was determined in male rats, and high-density lipoprotein level was determined at 100 mg/kg; type: functional; in short: as §1
# Rattus norvegicus [12] = assay: Hypolipidemic activity was determined in male rats, and low-density lipoprotein level was determined at 100 mg/kg; type: functional; in short: as §1
# Rattus norvegicus [13] = assay: Compound was tested for hypolipidemic activity in male rats, cholesterol was determined in serum at 100 mg/kg; type: functional; in short: as §1
SMILES,Activity (Rattus norvegicus [1]),Activity (Rattus norvegicus [2]),Activity (Rattus norvegicus [3]),MIC (Staphylococcus aureus),Serum LDL-cholesterol (Rattus norvegicus [4]),Serum HDL-cholesterol (Rattus norvegicus [5]),Serum cholesterol (Rattus norvegicus [6]),Serum cholesterol (Rattus norvegicus [7]),Serum LDL-cholesterol (Rattus norvegicus [8]),Serum HDL-cholesterol (Rattus norvegicus [9]),Serum cholesterol (Rattus norvegicus [10]),Activity (Rattus norvegicus [11]),Activity (Rattus norvegicus [12]),Activity (Rattus norvegicus [13])
COc1c(C)c2c3c4c1C(=O)C(=C(N1CCN(Cc5c(C)cc(C)cc5C)CC1)C4=O)NC(=O)/C(C)=C\C=C\C(C)C(O)C(C)C(O)C(C)C(OC(C)=O)C(C)C(OC)/C=C/OC(C)(O2)C3=O (stereo not given),1%,-6%,-4%,1 µg/mL,,,,,,,,,,
CCOC(=O)C(C)(C)Oc1ccc(Cl)cc1,,,,,14%,-34%,-30%,-15%,-8%,-13%,,,,
O=C(O)c1cccnc1,,,,,-52%,-13%,-10%,,-32%,-1%,-6%,,,
CO[C@H]1/C=C/O[C@@]2(C)Oc3c(C)c(O)c4c(O)c(c(/C=N/N5CCN(C)CC5)c(O)c4c3C2=O)NC(=O)/C(C)=C\C=C\[C@H](C)[C@H](O)[C@@H](C)[C@@H](O)[C@@H](C)[C@H](OC(C)=O)[C@@H]1C [RIFAMPIN],,,,0.003 µg/mL,,,,,,,,-27%,-31%,-30%
